According to ChEMBL document CHEMBL4052823, “Extra Sugar on Vancomycin: New Analogues for Combating Multidrug-Resistant Staphylococcus aureus and Vancomycin-Resistant Enterococci” (J Med Chem, 2018):
In brackets after ≈: the same amount, converted by molar mass. Activity calls are given as the source filed them. No cut-off for these calls is given here.

Tests used:
[1] = Volume of distribution at steady state in CD1 mouse at 5 mg/kg, iv; assay type: ADME, organism-based; conditions: in vivo, read-out: Vdss
How it was run: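 Fasted male CD-1 mice (18−22 g), 5 mg/kg single dose into the tail vein, 6 per group. T1/2, AUClast, AUCINF_obs, CL_obs, MRTINF_obs and VSS_obs were calculated for each animal from its time−concentration curve.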

L02 = test: Cytotoxicity against human HL7702 cells assessed as decrease in cell viability at 10 to 100 uM after 72 hrs by CCK8 assay; assay type: cell-based; conditions: l02, 72 h
How it was run: (§1)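 HK-2 and HL-7702 cells were seeded at ~5000 cells/well, incubated overnight, then exposed to compound at final 10, 50 and 100 μM for 72 h. CCK-8 was added for 1.5 h at 37 °C and OD450 read. Viability was OD treated / OD untreated × 100, with triplicates.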

Enterococcus faecium [2] = test: Antibacterial activity against glycopeptide-resistant Enterococcus faecium Efm-HS-06188 vanA after 24 hrs by broth microdilution method; assay type: functional; conditions: Efm-HS-06188, 24 h
How it was run: (§2)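 Broth microdilution in cation-adjusted Mueller-Hinton II broth. DMSO stocks were diluted in broth and twofold serially from 128 to 0.0625 μg/mL or lower. Each well was inoculated with ~10^5 CFU of exponential-phase bacteria and incubated at 37 °C for 24 h. MIC was the lowest concentration giving complete growth inhibition, read per CLSI. Growth controls contained broth plus DMSO.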

Staphylococcus aureus [3] = test: Antibacterial activity against healthcare-associated methicillin-resistant/vancomycin-intermediate Staphylococcus aureus Mu50 infected in BALB/c mouse assessed as decrease in liver CFU levels at 7 mg/kg, ip administered twice in 24 hrs interval measured after 5 days; assay type: functional, organism-based
How it was run: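 Female BALB/c mice, 6−8 weeks old, were anesthetized with pentobarbital and infected retro-orbitally with ~3.8 × 10^8 CFU of exponential-phase Mu50, 12 per group. Treatment started 1 h post-infection: 7 mg/kg ip in sterile water, two doses 24 h apart. At day 5 mice were euthanized and liver homogenates plated on TSA for CFU counts. Groups were compared by two-tailed Mann−Whitney test.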

Enterococcus faecium [4] = test: Antibacterial activity against glycopeptide-resistant Enterococcus faecium Efm-HS-0649 vanA after 24 hrs by broth microdilution method; assay type: functional; conditions: Efm-HS-0649, 24 h; how it was run: as §2
Blood = test: Drug uptake in CD1 mouse blood at 5 mg/kg, iv; assay type: ADME, organism-based; conditions: in vivo
How it was run: (§3)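 Fasted male CD-1 mice (18−22 g), 5 mg/kg single dose into the tail vein, 6 per group. Blood sampled at 0.25, 0.75, 2, 4, 8 and 24 h and analysed by UPLC-MS/MS. T1/2, AUClast, AUCINF_obs, CL_obs, MRTINF_obs and VSS_obs were calculated for each animal from its time−concentration curve.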

Enterococcus faecium [5] = test: Antibacterial activity against glycopeptide-resistant Enterococcus faecium Efm-HS-0847 vanM after 24 hrs by broth microdilution method; assay type: functional; conditions: Efm-HS-0847, 24 h; how it was run: as §2
Enterococcus faecium [6] = test: Potency index, ratio of oritavancin MIC90 to test compound MIC90 for glycopeptide-resistant Enterococcus faecium Efm-HS-vb01 vanB; assay type: functional
HK-2 = test: Cytotoxicity against human HK2 cells assessed as decrease in cell viability at 10 to 100 uM after 72 hrs by CCK8 assay; assay type: cell-based; conditions: hk-2, 72 h; how it was run: as §1
Enterococcus faecium [7] = test: Antibacterial activity against glycopeptide-resistant Enterococcus faecium Efm-HS-vb01 vanB after 24 hrs by broth microdilution method; assay type: functional; conditions: Efm-HS-vb01, 24 h; how it was run: as §2
Staphylococcus aureus [8] = test: Potency index, ratio of telavancin MIC90 to test compound MIC90 for vancomycin/methicillin-susceptible Staphylococcus aureus Newman […]; assay type: functional
[9] = Clearance in CD1 mouse at 5 mg/kg, iv; assay type: ADME, organism-based; conditions: in vivo; how it was run: as §3
[10] = Binding affinity to Ac2Lys-dAla-dAla at 2 mM by 1H-13C HSQC NMR method
How it was run: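 Constant-time [13C,1H]-HSQC at 600 MHz. The compound (2 mM in D2O, pH 3.1, 25 °C) was recorded alone, then again after adding Ac2Lys-dAla-dAla to a final 10 mM under the same conditions. Spectra were overlaid.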

Staphylococcus aureus [11] = test: Antibacterial activity against methicillin-resistant Staphylococcus aureus USA300 LAC infected in BALB/c mouse assessed as mouse survival rate at 7 mg/kg, ip administered as single dose measured after 10 days relative to control; assay type: functional; conditions: 240 h
How it was run: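 Female BALB/c mice, 6−8 weeks old, were anesthetized with pentobarbital and infected retro-orbitally with ~2.35 × 10^8 CFU of exponential-phase USA300 LAC, 15 per group. A single 7 mg/kg ip dose was given 1 h after infection. Deaths were recorded daily to build survival curves.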

[12] = Half life in CD1 mouse at 5 mg/kg, iv; assay type: ADME, organism-based; conditions: in vivo; how it was run: as §3
Enterococcus faecium [13] = test: Potency index, ratio of telavancin MIC90 to test compound MIC90 for glycopeptide-resistant Enterococcus faecium Efm-HS-vb01 vanB; assay type: functional
Staphylococcus aureus [14] = test: Antibacterial activity against vancomycin/methicillin-susceptible Staphylococcus aureus Newman […] after 24 hrs by broth microdilution method; assay type: functional
How it was run: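 Broth microdilution in cation-adjusted Mueller-Hinton II broth. […] Each well received ~10^5 CFU of exponential-phase bacteria and was incubated at 37 °C for 24 h. MIC was taken as the lowest concentration giving complete growth inhibition, interpreted per CLSI.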

[15] = MRT (infinity) in CD1 mouse at 5 mg/kg, iv; assay type: ADME, organism-based; conditions: in vivo; how it was run: as §3
Staphylococcus aureus [16] = test: Antibacterial activity against healthcare-associated methicillin-resistant/vancomycin-intermediate Staphylococcus aureus Mu50 after 24 hrs by broth microdilution method; assay type: functional; conditions: Mu50, 24 h; how it was run: as §2
Enterococcus faecium [17] = test: Antibacterial activity against glycopeptide-resistant Enterococcus faecium Efm-HS-08257 vanM after 24 hrs by broth microdilution method; assay type: functional; conditions: Efm-HS-08257, 24 h; how it was run: as §2
[18] = AUClast in CD1 mouse at 5 mg/kg, iv; assay type: ADME, organism-based; parameters: dose 5 mg/kg, route intravenous, time 0 - last; conditions: in vivo; how it was run: as §3
[19] = AUC (infinity) in CD1 mouse at 5 mg/kg, iv; assay type: ADME, organism-based; parameters: dose 5 mg/kg, route intravenous, time infinity; conditions: in vivo; how it was run: as §3

CN[C@H](CC(C)C)C(=O)N[C@H]1C(=O)N[C@@H](CC(N)=O)C(=O)N[C@H]2C(=O)N[C@H]3C(=O)N[C@H](C(=O)N[C@H](C(=O)O)c4cc(O)c(CNCCO[C@@H]5O[C@H](CO)[C@H](O)[C@H](O)[C@H]5O)c(O)c4-c4cc3ccc4O)[C@H](O)c3ccc(c(Cl)c3)Oc3cc2cc(c3O[C@@H]2O[C@H](CO)[C@@H](O)[C@H](O)[C@H]2O[C@H]2C[C@](C)(NCc3ccc(-c4ccc(C(F)(F)F)cc4)cc3)[C@H](O)[C@H](C)O2)Oc2ccc(cc2Cl)[C@H]1O
Vd [1]: 1.08 L/kg | Activity (L02): Non-Toxic | MIC (Enterococcus faecium [2]): 1 µg/mL (≈ 0.521 µM) | Activity (Staphylococcus aureus [3]): Active | MIC (Enterococcus faecium [4]): 2 µg/mL (≈ 1.04 µM) | Drug uptake (Blood): > 1 µg/mL | MIC (Enterococcus faecium [5]): 8 µg/mL (≈ 4.17 µM) | Ratio (Enterococcus faecium [6]): 4 | Activity (HK-2): Non-Toxic | MIC (Enterococcus faecium [7]): ≤ 0.06 µg/mL | Ratio (Staphylococcus aureus [8]): 8 - 16 | clearance [9]: 4.42 mL/min/kg | Activity [10]: Active | survival at 7 mg/kg (Staphylococcus aureus [11]): 86.7% | half-life [12]: 2.94 h | Ratio (Enterococcus faecium [13]): 16 | MIC90 (Staphylococcus aureus [14]): 0.03 µg/mL (≈ 0.0156 µM) | MRT inf [15]: 4.21 h | MIC90 (Staphylococcus aureus [16]): 0.25 µg/mL (≈ 0.13 µM) | MIC (Enterococcus faecium [17]): 2 µg/mL (≈ 1.04 µM) | AUC(0-t) [18]: 16600 ng·h/mL | AUC(0-inf) [19]: 20000 ng·h/mL
